Cytotoxicity data for 72 compounds are collected here from ChEMBL document CHEMBL4513216, “Probing the Open Global Health Chemical Diversity Library for Multistage-Active Starting Points for Next-Generation Antimalarials” (ACS Infect Dis, 2020).

A short description of the data set: Toxicity liver stage against HepG2, at 10uM. Also on record: test concentration 10 uM, cell line HepG2-A16-CD81EGFP. In kind it is cell-based. To be noted: human, HepG2-A16-CD81EGFP cells; read-out: INHIBITION
Put shortly: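 Uninfected HepG2-A16-CD81EGFP cells, 3 × 10^3 per well, 1536-well, plated on prespotted compound at 10 μM final, parasite-free screening media added to match infected plates; puromycin 10 μM positive, DMSO 0.5% negative; run in parallel with 48 h PbLuc assay at 37 °C, 5% CO2; viability by CellTiter-Glo luminescence, normalized to controls.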
In the case of `COc1cccc(CNC[C@H]2COCc3nc4cccnc4n32)n1`, the cytotoxicity at 10 µM was -1.57%. In the case of `CN1CCN2C(=O)N(C3CCOCC3)C[C@H]2C1` it was 0.523%. In the case of `O=C(c1ccccn1)N1C[C@@H]2OCC(=O)N(CC3CCCCC3)[C@@H]2C1` it was -2.86%; in that of `CC(=O)N1CCN(CCNC(=O)c2nc3ccccc3c(=O)[nH]2)CC1`, 6.45%; in that of `Cc1cccc(S(=O)(=O)NCC2CCN(c3cnccn3)CC2)c1`, 7.99%. The same measure for `O=C1CN(C(=O)c2nnn(-c3ccc(C(F)(F)F)cc3)n2)CCN1`: -2.77%; for `CCN1CCNC(=O)C12CCN(S(=O)(=O)c1ccccc1)CC2`: 0.464%. As to `CC(=O)N1CCC2(CC1)CN(C(=O)c1cccc3[nH]ccc13)CCO2`, the cytotoxicity at 10 µM is -149%.

Regarding `O=C(c1ccc[nH]1)N1Cc2nccn2CC(Cn2ncccc2=O)C1` (configuration not stated), the cytotoxicity at 10 µM was 3.66%. The same measure for `Cc1nc(Nc2ccc(Cl)cn2)sc1C(=O)NC(C)C`: 14%; for `COCCn1ccc(=O)c(OCC(=O)Nc2ccccc2)c1C`: 3.72%; for `O=C(c1cc2c(s1)CCC2)N1CCCC(c2cnccn2)C1` (configuration not stated): -1.67%.

With `CN(Cc1cc(Br)cn1C)C(=O)Cc1cccnc1`, the cytotoxicity at 10 µM is -4.18%. In the case of `Cc1ccc(C(NC(=O)CCNC(=O)c2ccoc2)C(F)(F)F)cc1` (configuration not stated) it was 9.49%; in that of `O=C(c1coc(-c2ccccc2)n1)N1CCCCC1`, 11.2%. Turning to `COc1ccnc(NC(Cc2ccccc2)C(N)=O)n1` (configuration not stated), the cytotoxicity at 10 µM came out at 20.7%.

As for `CCOc1ccc(CNC(C)c2c(C)nn(C)c2C)cc1` (configuration not stated), the cytotoxicity at 10 µM is -0.00326%.

For the compound `Cc1cccc(N(CC(=O)N2CCCCC2)C(=O)C2CCCO2)c1` (configuration not stated), the cytotoxicity at 10 µM was -1.52%. On to `CCN(CC1CCOC1)C(=O)c1nc(-c2ccco2)sc1C` (configuration not stated), for which the cytotoxicity at 10 µM was -0.238%.

As to `O=C(CS(=O)(=O)c1ccc(Cl)cc1)NC1CCCc2ccccc21` (configuration not stated), the cytotoxicity at 10 µM is 1.03%. Turning to `Cc1cc(NCc2csc(-c3ccsc3)n2)no1`, the cytotoxicity at 10 µM was -0.912%. With `CCNS(=O)(=O)C1CCN(C(=O)c2ccc(F)cc2)C1` (configuration not stated), the cytotoxicity at 10 µM came to 7.98%. `Cc1ncccc1CNc1ccc(OCCO)nc1`: the cytotoxicity at 10 µM is -1.78%. The same measure for `Cc1cnn(CC2CCCN2Cc2cc(=O)n3c(C)csc3n2)c1` (configuration not stated): -2.11%. For the compound `CCn1nc2c(cc1=O)CN(CC(=O)Nc1cc(C(C)C)no1)CC2`, the cytotoxicity at 10 µM is -5.46%. With `CC1CCCN(C(=O)CCNS(=O)(=O)c2cccnc2)C1` (configuration not stated), the cytotoxicity at 10 µM was -11%. Regarding `CCN(CC)C(=O)c1cc(-c2cccc(Cl)c2)no1`, the cytotoxicity at 10 µM was -8.79%. Consider `COc1ccc(NC(=O)CSc2nc(C)c(C)c(C)c2C#N)cn1`, for which the cytotoxicity at 10 µM is -0.82%.

As to `c1cc(CNc2nnc(Cc3ccsc3)o2)cs1`, the cytotoxicity at 10 µM was determined as 0.369%. For `CS(=O)(=O)c1cccc(S(=O)(=O)NCCCN2CCNC(=O)C2)c1`, the cytotoxicity at 10 µM was -5.87%. In the case of `Cc1csc(NC(=O)C2(C)CCCO2)n1` (configuration not stated), the cytotoxicity at 10 µM is -2.54%.

In the case of `O=C1NC(c2cnc(C3CCC3)s2)Nc2ccccc21` (configuration not stated), the cytotoxicity at 10 µM was -3.95%. Turning to `CNC(=O)NC(=O)COc1c(C(C)=O)ccc(Cl)c1Cl`, the cytotoxicity at 10 µM amounted to 26.6%. In the case of `CN(CCc1cccs1)C(=O)Nc1cccc(S(C)(=O)=O)c1` it was -8.77%; in that of `CC(C)C(C)(O)CNC(=O)Nc1ccccn1` (configuration not stated), 4.77%; in that of `Cc1ccc(CNc2cnn(CC(F)F)c2)cc1C`, -0.71%.

On to `O=C(Nc1ccccn1)C1CC(=O)N(Cc2ccccn2)C1` (configuration not stated), for which the cytotoxicity at 10 µM is 2.84%. With `NC(=O)c1cc2c(nc1CC1CCCCO1)CCC2` (configuration not stated), the cytotoxicity at 10 µM was -5.4%. In the case of `Cc1occc1C(=O)Nc1ccc(C(=O)NC[C@H]2CCCN2)cc1` it was -10.6%; in that of `O=C(CN1CCOCC1)N1CCC(c2cc(N3CCCC3)ncn2)CC1`, 3.6%; in that of `O=C(Nc1nncs1)N1CCCN(C2CCCC2)CC1`, -4.31%. On to `COc1cccc(-n2cc(-c3ccnc(N[C@@H](CO)C(C)C)n3)cn2)c1`, for which the cytotoxicity at 10 µM is -1.15%. With `C[C@@H]1CN(C2(C(=O)N(C)C)Cc3ccccc3C2)C[C@H](C)O1`, the cytotoxicity at 10 µM was -5.19%. For the compound `O=C(c1cc(-c2ccco2)nc2c(Cl)cccc12)N1CCS(=O)(=O)CC1`, the cytotoxicity at 10 µM was -1.99%. The same measure for `COc1ccccc1Oc1ncccc1CNC(=O)[C@H](N)CC(C)(C)C`: -1.73%; for `COCC(c1ccccn1)N(C)C(=O)c1cc(-c2ccc(O)cc2)n[nH]1` (configuration not stated): -4.07%; for `O=C(Nc1cnn(CC(=O)N2CCCCO2)c1)c1ccccn1`: -0.0294%. In the case of `CCc1nc(C)c(CN2CCCC(c3nn(C)c(=O)n3CC)C2)[nH]1` (configuration not stated) it was -7.77%; in that of `Cc1nc(N)cc(NCc2csc(N(C)C)n2)n1`, -5.2%. In the case of `Cc1ccc2c(c1)c(CNC(=O)C1CCN(CC(N)=O)CC1)nn2C` it was -3.17%; in that of `CCc1ccc2nc(C)cc(C(=O)NC[C@@H]3CCNC[C@H]3O)c2c1`, -3%; in that of `CN(Cc1ccco1)C(=O)[C@@]12CNC[C@@H]1CN(C1CCCC1)C2`, 3.75%. Take `O=C(CCCN1CCCCC1)N1CCN(C(=O)c2ccc[nH]2)CC1`: the cytotoxicity at 10 µM worked out at 57.8%. In the case of `COc1ccccc1[C@@H]1CN(Cc2cnn(C)c2C)C[C@H]1C(=O)O` it was -3.53%. Take `CC(C)(C)n1cc(C2=CCN(CCNC(=O)c3ccccc3)CC2)cn1`: the cytotoxicity at 10 µM is -0.262%. Take `Cc1cnc(CNCc2cnc(-c3ccccc3C)s2)cn1`: the cytotoxicity at 10 µM is -0.37%. For `COc1ncccc1-c1nc(-c2ccccn2)nn1C1CCS(=O)(=O)C1` (configuration not stated), the cytotoxicity at 10 µM is -6.1%. Turning to `Fc1cnccc1CN1CCC2(CCNCC2)C1`, the cytotoxicity at 10 µM is -123%. With `CCCn1ncc(C(=O)N(CCOC)Cc2c(C)nn(CC)c2C)c1C`, the cytotoxicity at 10 µM is -4.97%. As for `CC(C)Cc1cc(CNC(=O)C2CCCN(Cc3ccco3)C2)no1` (configuration not stated), the cytotoxicity at 10 µM is 3.11%. Turning to `O=C(Nc1cccc(-c2cscn2)c1)N1CCC2(CC1)CC(O)CO2` (configuration not stated), the cytotoxicity at 10 µM was -3.13%.

In the case of `CCc1ccc2nc(C)cc(C(=O)N[C@@H]3CCCNC3)c2c1`, the cytotoxicity at 10 µM is -5.09%. Turning to `CCN(CC)S(=O)(=O)N(C)Cc1ccc2c(c1)OCCO2`, the cytotoxicity at 10 µM is -7.85%. As to `Cc1ccc(C(=O)NCc2cccnc2N(C)C)s1`, the cytotoxicity at 10 µM is -2.12%. In the case of `O=C(CS(=O)(=O)Cc1ccc(F)cc1)NC1CCCCNC1=O` (configuration not stated) it was -0.252%; in that of `COCCc1noc(CN2CCOC(Cn3cc(C)cn3)C2)n1` (configuration not stated), -4.18%.

In the case of `O=C(NCc1cccc(N2CCCCC2=O)c1)[C@@H](O)c1ccccc1`, the cytotoxicity at 10 µM is -8.31%. Consider `COc1cccc(CC(=O)N2CCN(C)c3ncccc3C2)c1`, for which the cytotoxicity at 10 µM turned out to be 2.33%. As to `CCN1CCN(C)C2(CCN(Cc3ccc(C)o3)CC2)C1=O`, the cytotoxicity at 10 µM was -7.1%. For the compound `Cn1c2c(ccc1=O)CCN(Cc1ccoc1)CC2`, the cytotoxicity at 10 µM was -153%. The same measure for `CC(C)c1cc(C(=O)N2C[C@@H]3CC[C@H]2CN(Cc2cscn2)C3)no1`: 1.27%; for `Cc1cccc(CN2C[C@H]3CC[C@@H](C2)N(Cc2c(C)noc2C)C3=O)n1`: 0.296%.
